Source: ChEMBL document CHEMBL3792359, “Discovery of Orally Available Prodrugs of the Glutamate Carboxypeptidase II (GCPII) Inhibitor 2-Phosphonomethylpentanedioic Acid (2-PMPA)” (J Med Chem, 2016)

Key:
Plasma [1] = assay: Prodrug activation in mouse plasma assessed as 2-phosphonomethylpentanedioic acid formation at 30 mg/kg administered via oral gavage after 30 mins by LC/MS/MS analysis; type: organism-based; conditions: in vivo, 0.5 h
Summary of the method: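 Mice given prodrug orally at 30 mg/kg (equivalent of 1), 10 mL/kg volume; blood taken at 30 min, N=3. Plasma extracted with methanol containing 2-PMSA internal standard. Released 1 measured selectively after mild MTBSTFA derivatization (~60 °C, 40 min) by LC/MS/MS. Total prodrug plus metabolites measured separately after n-butanol/3N HCl derivatization (60°C, 30 min), which converts all species to butyl esters of 1.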

[2] = Metabolic stability in mouse liver microsomes assessed as compound remaining at 10 uM after 1 hr by LC/MS/MS analysis; type: ADME; conditions: read-out: Stability
Summary of the method: (§1)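 Prodrug at 10 µM spiked into mouse or human plasma or liver microsomes, incubated at 37 °C on an orbital shaker. Triplicate aliquots taken at 0, 30 and 60 min, quenched with 3 volumes of ice-cold acetonitrile containing losartan internal standard, vortexed, spun 12000 g for 10 min. Parent disappearance followed by LC/MS/MS and reported as % remaining at 1 h.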

[3] = Metabolic stability in human liver microsomes assessed as compound remaining at 10 uM after 1 hr by LC/MS/MS analysis; type: ADME; conditions: read-out: Stability; summary of the method: as §1
[4] = Metabolic stability in mouse plasma assessed as compound remaining at 10 uM after 1 hr by LC/MS/MS analysis; type: ADME, cell-free; conditions: read-out: Stability; summary of the method: as §1
[5] = Metabolic stability in human plasma assessed as compound remaining at 10 uM after 1 hr by LC/MS/MS analysis; type: ADME, cell-free; conditions: read-out: Stability; summary of the method: as §1
[6] = Chemical stability of compound; type: physicochemical
[7] = Cmax in mouse at 30 mg/kg administered via oral gavage measured after 15 mins to 4 hrs by LC/MS/MS analysis; type: ADME, organism-based; set-up: dose 30 mg/kg, route oral; conditions: in vivo
Summary of the method: (§2)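 Mice were dosed by oral gavage at 30 mg/kg (parent-drug equivalent) in 10 mL/kg. Blood was taken by cardiac puncture at 0, 15 and 30 min and 1, 2 and 4 h, n=3 per time point. Plasma was stored at -80 °C and the released parent drug measured by LC/MS/MS. Cmax and Tmax are observed values; AUC is the log-linear trapezoidal AUClast.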

[8] = AUC (0 to t hrs) in mouse at 30 mg/kg administered via oral gavage measured after 15 mins to 4 hrs by LC/MS/MS analysis; type: ADME, organism-based; set-up: time lower 0.25 hr, dose 30 mg/kg, time upper 4 hr, route oral; conditions: in vivo; summary of the method: as §2
[9] = Cmax in mouse at 10 mg/kg administered via oral gavage measured after 15 mins to 4 hrs by LC/MS/MS analysis; type: ADME, organism-based; set-up: dose 10 mg/kg, route oral; conditions: in vivo
[10] = Tmax in mouse at 30 mg/kg administered via oral gavage measured after 15 mins to 4 hrs by LC/MS/MS analysis; type: ADME, organism-based; conditions: in vivo; summary of the method: as §2
[11] = AUC (0 to t hrs) in mouse at 10 mg/kg administered via oral gavage measured after 15 mins to 4 hrs by LC/MS/MS analysis; type: ADME, organism-based; set-up: dose 10 mg/kg, time 0.25-4 hr, route oral; conditions: in vivo
Plasma [12] = assay: Plasma concentration in rhesus monkey at 10 mg/kg, po measured at 0.25 to 2 hrs post dose; type: ADME, organism-based, Macaca mulatta; conditions: in vivo
Mus musculus [13] = assay: AUC (0 to t) in mouse assessed as 2-phosphonomethylpentanedioic acid at 30 mg/kg administered via oral gavage measured after 15 mins to 4 hrs by LC/MS/MS analysis; type: ADME, organism-based; set-up: time upper 4 hr, dose 30 mg/kg, time lower 0.25 hr, route oral; conditions: in vivo
Summary of the method: (§3)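 Mice dosed orally at 30 mg/kg (equivalent of 1), 10 mL/kg dosing volume. Cardiac-puncture blood at 0, 15, 30 min, 1, 2, 4 h, n=3 per time point; plasma stored at -80°C. Methanol precipitation with 2-PMSA internal standard, then mild MTBSTFA derivatization (~60 °C, 40 min) so only free 1 is measured by LC/MS/MS. Cmax/Tmax observed; AUC to last sample by log-linear trapezoidal rule.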

Mus musculus [14] = assay: Cmax in mouse assessed as 2-phosphonomethylpentanedioic acid at 30 mg/kg administered via oral gavage measured after 15 mins to 4 hrs by LC/MS/MS analysis; type: ADME, organism-based; set-up: dose 30 mg/kg, route oral; conditions: in vivo; summary of the method: as §3
Canis familiaris [15] = assay: Cmax in beagle dog assessed as 2-phosphonomethylpentanedioic acid at 10 mg/kg administered via oral gavage measured after 30 mins to 8 hrs by LC/MS/MS analysis; type: ADME, organism-based, Canis lupus familiaris; set-up: dose 10 mg/kg, route oral; conditions: in vivo
Summary of the method: (§4)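 Single beagle dog given oral dose of 10 mg/kg (expressed as equivalent of 1). Jugular venipuncture blood at 0, 30 min, 1, 2, 4, 6, 8 h into potassium oxalate/NaF tubes, kept on wet ice, spun 3000 x g, 4°C, 5 min; plasma frozen at -60 to -80°C. LC/MS/MS. Cmax and Tmax taken as observed values; AUC to last sample by log-linear trapezoidal rule.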

Canis familiaris [16] = assay: AUC (0 to t) in beagle dog assessed as 2-phosphonomethylpentanedioic acid at 10 mg/kg administered via oral gavage measured after 30 mins to 8 hrs by LC/MS/MS analysis; type: ADME, organism-based, Canis lupus familiaris; set-up: dose 10 mg/kg, time upper 8 hr, time lower 0.5 hr, route oral; conditions: in vivo; summary of the method: as §4
Canis familiaris [17] = assay: Tmax in beagle dog assessed as 2-phosphonomethylpentanedioic acid at 10 mg/kg administered via oral gavage measured after 30 mins to 8 hrs by LC/MS/MS analysis; type: ADME, organism-based, Canis lupus familiaris; conditions: in vivo; summary of the method: as §4
Mus musculus [18] = assay: Tmax in mouse assessed as 2-phosphonomethylpentanedioic acid at 30 mg/kg administered via oral gavage measured after 15 mins to 4 hrs by LC/MS/MS analysis; type: ADME, organism-based; conditions: in vivo; summary of the method: as §3

Row | SMILES | Drug metabolism (Plasma [1]) [µM] | remaining at 1 h, 10 µM [2] [%] | remaining at 1 h, 10 µM [3] [%] | remaining at 1 h, 10 µM [4] [%] | remaining at 1 h, 10 µM [5] [%] | further results
1 | COC(=O)C(CCC(=O)O)CP(=O)(OCOC(=O)C(C)(C)C)OCOC(=O)C(C)(C)C (configuration not stated) | 0.74 | 0 | 54 | 0 | 82 | 
2 | CC(C)OC(=O)OCOP(=O)(CC(CCC(=O)O)C(=O)O)OCOC(=O)OC(C)C (configuration not stated) |  |  |  |  |  | Stability [6]: Unstable
3 | O=C(O)CCC(CP(=O)(O)O)C(=O)O (configuration not stated) |  | 100 | 91 | 85 | 83 | Cmax [7]: 860 nM; AUC(0-t) [8]: 1.94 µM·h; Cmax [9]: 280 nM; Tmax [10]: 1 h; AUC(0-t) [11]: 0.6 µM·h; concentration (Plasma [12]): 180 nM
4 | CCOC(=O)CCC(CP(=O)(O)O)C(=O)OCC (configuration not stated) |  | 83 | 88 | 59 | 73 | 
5 | CCOC(=O)CCC(CP(=O)(OCOC(=O)C(C)(C)C)OCOC(=O)C(C)(C)C)C(=O)OCC (configuration not stated) |  | 0 | 0 | 0 | 18 | 
6 | COC(=O)CCC(CP(=O)(OCOC(=O)C(C)(C)C)OCOC(=O)C(C)(C)C)C(=O)OC (configuration not stated) |  | 0 | 0 | 0 | 29 | 
7 | COC(=O)CCC(CP(=O)(O)O)C(=O)OC (configuration not stated) |  | 101 | 103 | 86 | 96 | 

More lines, main results first:

Row | Drug metabolism (Plasma [1]) [µM] | remaining at 1 h, 10 µM [2] [%] | remaining at 1 h, 10 µM [3] [%] | remaining at 1 h, 10 µM [4] [%] | remaining at 1 h, 10 µM [5] [%] | SMILES | further results
8 | 15.8 | 0 | 0 | 0 | 79 | CC(C)(C)C(=O)OCOC(=O)C(CCC(=O)O)CP(=O)(OCOC(=O)C(C)(C)C)OCOC(=O)C(C)(C)C (configuration not stated) | 
9 | 15.66 | 0 | 0 | 0 | 48 | CC(C)OC(=O)OCOC(=O)C(CCC(=O)O)CP(=O)(OCOC(=O)OC(C)C)OCOC(=O)OC(C)C (configuration not stated) | AUCt (Mus musculus [13]): 35.9 µmol·h/L; Cmax (Mus musculus [14]): 15.1 µM; Cmax (Canis familiaris [15]): 51.1 µM; AUCt (Canis familiaris [16]): 126 µmol·h/L; Tmax (Canis familiaris [17]): 1 h; Tmax (Mus musculus [18]): 30 min
10 | 0.54 | 0 | 26 | 3 | 61 | CCOC(=O)C(CCC(=O)O)CP(=O)(OCOC(=O)C(C)(C)C)OCOC(=O)C(C)(C)C (configuration not stated) | 
11 | 0.49 | 0 | 32 | 0 | 80 | CCOC(=O)C(CCC(=O)O)CP(=O)(OCOC(=O)OC(C)C)OCOC(=O)OC(C)C (configuration not stated) | 
12 |  | 0.1 | 0 | 0.1 | 0 | COC(=O)CCC(CP(=O)(OCOC(=O)OC(C)C)OCOC(=O)OC(C)C)C(=O)OC (configuration not stated) | 
